How the values were obtained:
Oryctolagus cuniculus [1] = species on record: Oryctolagus cuniculus; assay: Relative binding potency towards vasorelaxant binding site compared to AP(103-126)
Method in brief: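 Varied unlabeled peptide concentrations; started by adding membranes; 30 min at 25 °C. Filtration with ice-cold buffer, then gamma counting. Nonspecific binding measured with 10^-6 M unlabeled reference peptide. Specific binding fitted by nonlinear least squares.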

[2] = test system: Atrial natriuretic peptide receptor 3 (Oryctolagus cuniculus); assay: Relative binding potency towards non-vasorelaxant binding site compared to AP(103-126)
Oryctolagus cuniculus [3] = species on record: Oryctolagus cuniculus; assay: Effective concentration in vasorelaxant assay; 0.05-0.3 uM; type: functional
Oryctolagus cuniculus [4] = species on record: Oryctolagus cuniculus; assay: Effective concentration in vasorelaxation assay; 0.05-0.3 uM; type: functional
Oryctolagus cuniculus [5] = species on record: Oryctolagus cuniculus; assay: Relative potency for vasorelaxant activity of the compound; type: functional

Structure (SMILES)	Relative potency (Oryctolagus cuniculus [1])	Relative potency [2]	EC50 (Oryctolagus cuniculus [3])	EC50 (Oryctolagus cuniculus [4])	EC50 (Oryctolagus cuniculus [5])
CC[C@H](C)[C@H](NC(=O)[C@H](CC/N=C(/N)NO)NC(=O)[C@H](CC(=O)O)NC(=O)[C@@H](NC(=O)[C@H](CCN=C(N)N)NC(=O)[C@H](CSCNC(C)=O)NC(=O)CNC(=O)[C@H](Cc1ccccc1)NC(=O)[C@H](CSCNC(C)=O)NC(=O)[C@H](CO)NC(=O)[C@@H](N)CO)[C@@H](C)CC)C(=O)NCC(=O)N[C@@H](C)C(=O)N[C@@H](CCC(N)=O)C(=O)C1SSC[C@@H](C(=O)N[C@@H](CC(N)=O)C(=O)CN[C@@H](CO)C(=O)N[C@@H](Cc2ccccc2)C(=O)N[C@@H](CCCN=C(N)N)C(N)=O)NC(=O)CNC(=O)[C@H](CC(C)C)NC(=O)CNC(=O)[C@H]1N (stereo in doubt; 9b)	0.0053	2.2			
CC[C@H](C)[C@@H]1NC(=O)[C@H](CCCN=C(N)N)NC(=O)[C@H](CC(=O)O)NC(=O)[C@H]([C@@H](C)CC)NC(=O)[C@H](CCCN=C(N)N)NC(=O)[C@@H](CCS)NC(=O)CNC(=O)[C@H](Cc2ccccc2)NC(=O)[C@@H](NC(=O)[C@H](CO)NC(=O)[C@@H](N)CO)CSSC[C@@H](C(=O)N[C@@H](CC(N)=O)C(=O)N[C@@H](CO)C(=O)N[C@@H](Cc2ccccc2)C(=O)N[C@@H](CCCN=C(N)N)C(N)=O)NC(=O)CNC(=O)[C@H](CC(C)C)NC(=O)CNC(=O)[C@@H](CCS)NC(=O)[C@H](CCC(N)=O)NC(=O)[C@H](C)NC(=O)CNC1=O	0.071	2.8			
CC[C@H](C)[C@H]1NC(=O)[C@H](CCCN=C(N)N)NC(=O)[C@H](CC(=O)O)NC(=O)[C@@H]([C@@H](C)CC)NC(=O)[C@H](CCCN=C(N)N)NC(=O)[C@@H](CSCNC(C)=O)NC(=O)CNC(=O)[C@@H](Cc2ccccc2)NC(=O)[C@H](NC(=O)[C@H](CO)NC(=O)[C@@H](N)CO)CSSC[C@H](C(=O)N[C@@H](CC(N)=O)C(=O)N[C@@H](CO)C(=O)N[C@@H](Cc2ccccc2)C(=O)N[C@@H](CCCN=C(N)N)C(N)=O)NC(=O)CNC(=O)[C@@H](CC(C)C)NC(=O)CNC(=O)[C@@H](CSCNC(C)=O)NC(=O)[C@H](CCC(N)=O)NC(=O)[C@@H](C)NC(=O)CNC1=O	0.91	0.91			
CC[C@H](C)[C@@H]1NC(=O)[C@H](CCCN=C(N)N)NC(=O)[C@H](CC(=O)O)NC(=O)[C@H]([C@@H](C)CC)NC(=O)[C@H](CCCN=C(N)N)NC(=O)[C@@H](CCSCNC(C)=O)NC(=O)CNC(=O)[C@H](Cc2ccccc2)NC(=O)[C@H](NC(=O)[C@H](CO)NC(=O)[C@@H](N)CO)CSSC[C@H](C(=O)N[C@@H](CC(N)=O)C(=O)N[C@@H](CO)C(=O)N[C@@H](Cc2ccccc2)C(=O)N[C@@H](CCCN=C(N)N)C(N)=O)NC(=O)CNC(=O)[C@H](CC(C)C)NC(=O)CNC(=O)[C@H](CSCNC(C)=O)NC(=O)[C@H](CCC(N)=O)NC(=O)[C@H](C)NC(=O)CNC1=O	0.15	0.15			
CC[C@H](C)[C@H]1NC(=O)[C@H](CCCN=C(N)N)NC(=O)[C@H](CC(=O)O)NC(=O)[C@@H]([C@@H](C)CC)NC(=O)[C@H](CCCN=C(N)N)NC(=O)CNC(=O)CNC(=O)[C@@H](Cc2ccccc2)NC(=O)[C@H](NC(=O)[C@H](CO)NC(=O)[C@@H](N)CO)CSSC[C@H](C(=O)N[C@@H](CC(N)=O)C(=O)N[C@@H](CO)C(=O)N[C@@H](Cc2ccccc2)C(=O)N[C@@H](CCCN=C(N)N)C(N)=O)NC(=O)CNC(=O)[C@@H](CC(C)C)NC(=O)CNC(=O)[C@@H](CO)NC(=O)[C@H](CCC(N)=O)NC(=O)[C@@H](C)NC(=O)CNC1=O	3.2	3.2			
CC[C@H](C)[C@@H]1NC(=O)[C@H](CCCN=C(N)N)NC(=O)[C@H](CC(=O)O)NC(=O)[C@H]([C@@H](C)CC)NC(=O)[C@H](CCCN=C(N)N)NC(=O)CNC(=O)CNC(=O)[C@H](Cc2ccccc2)NC(=O)[C@@H](NC(=O)[C@H](CO)NC(=O)[C@@H](N)CO)CSSC[C@@H](C(=O)N[C@@H](CC(N)=O)C(=O)N[C@@H](CO)C(=O)N[C@@H](Cc2ccccc2)C(=O)N[C@@H](CCCN=C(N)N)C(N)=O)NC(=O)CNC(=O)[C@H](CC(C)C)NC(=O)CNC(=O)[C@H](CO)NC(=O)[C@H](CCC(N)=O)NC(=O)[C@H](C)NC(=O)CNC1=O			50 nM		
CC[C@H](C)[C@H]1NC(=O)[C@H](CCCN=C(N)N)NC(=O)[C@H](CC(=O)O)NC(=O)[C@@H]([C@@H](C)CC)NC(=O)[C@H](CCCN=C(N)N)NC(=O)[C@H](CSCNC(C)=O)NC(=O)CNC(=O)[C@@H](Cc2ccccc2)NC(=O)[C@H](NC(=O)[C@H](CO)NC(=O)[C@@H](N)CO)CSSC[C@H](C(=O)N[C@@H](CC(N)=O)C(=O)N[C@@H](CO)C(=O)N[C@@H](Cc2ccccc2)C(=O)N[C@@H](CCCN=C(N)N)C(N)=O)NC(=O)CNC(=O)[C@@H](CC(C)C)NC(=O)CNC(=O)[C@H](CSCNC(C)=O)NC(=O)[C@H](CCC(N)=O)NC(=O)[C@@H](C)NC(=O)CNC1=O	0.48	0.48			
CC[C@H](C)[C@@H]1NC(=O)[C@H](CCCN=C(N)N)NC(=O)[C@H](CC(=O)O)NC(=O)[C@H]([C@@H](C)CC)NC(=O)[C@H](CCCN=C(N)N)NC(=O)CNC(=O)CNC(=O)[C@H](Cc2ccccc2)NC(=O)[C@@H](NC(=O)[C@H](CO)NC(=O)[C@@H](N)CO)CSSC[C@@H](C(=O)N[C@@H](CC(N)=O)C(=O)N[C@@H](CO)C(=O)N[C@@H](Cc2ccccc2)C(=O)N[C@@H](CCCN=C(N)N)C(=O)N[C@@H](Cc2ccc(O)cc2)C(=O)O)NC(=O)CNC(=O)[C@H](CC(C)C)NC(=O)CNC(=O)[C@H](CO)NC(=O)[C@H](CCC(N)=O)NC(=O)[C@H](C)NC(=O)CNC1=O				50 nM	2.3 nM
CC[C@H](C)[C@@H]1NC(=O)[C@H](CCCN=C(N)N)NC(=O)[C@H](CC(=O)O)NC(=O)[C@H]([C@@H](C)CC)NC(=O)[C@H](CCCN=C(N)N)NC(=O)[C@@H](CCSCNC(C)=O)NC(=O)CNC(=O)[C@H](Cc2ccccc2)NC(=O)[C@@H](NC(=O)[C@H](CO)NC(=O)[C@@H](N)CO)CSSC[C@@H](C(=O)N[C@@H](CC(N)=O)C(=O)N[C@@H](CO)C(=O)N[C@@H](Cc2ccccc2)C(=O)N[C@@H](CCCN=C(N)N)C(N)=O)NC(=O)CNC(=O)[C@H](CC(C)C)NC(=O)CNC(=O)[C@@H](CCSCNC(C)=O)NC(=O)[C@H](CCC(N)=O)NC(=O)[C@H](C)NC(=O)CNC1=O	0.84	0.84			

Source: ChEMBL document CHEMBL1124339, “Conformationally restricted analogues of atriopeptin(103-125)amide” (J Med Chem, 1989)
